We go through 24 compounds from ChEMBL document CHEMBL1806414, “Synthesis and anticonvulsant activity of 7-phenyl-6,7-dihydro-[1,2,4]triazolo[1,5-a]pyrimidin-5(4H)-ones and their derivatives” (Eur J Med Chem, 2011).

Active and inactive are the calls of the source. The rule behind the calls is not given here.

Data set [1] deals with Mus musculus. Nature of the data set: Anticonvulsant activity in Kunming mouse assessed as protection against maximal electric shock-induced seizures at 300 mg/kg, ip measured after 4 hrs. It is filed as functional, organism-based. Set-up: dose 300 mg/kg. The method, boiled down: (§1)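 KunMing mice (18–22 g), compounds dissolved in DMSO, given i.p. at 30, 100 and 300 mg/kg, three mice per dose. Current applied through corneal electrodes for 0.2 s at 0.5 h and 4 h after dosing. Protection is abolition of tonic hind-leg extension, scored as protected/tested.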

For data set [2], the system named is Mus musculus. Nature of the data set: Anticonvulsant activity in Kunming mouse assessed as protection against maximal electric shock-induced seizures at 100 mg/kg, ip measured after 4 hrs. It is filed as functional, organism-based. The arrangement: dose 100 mg/kg. The method, boiled down: as §1
Data set [3] relates to Mus musculus. Nature of the data set: Anticonvulsant activity in Kunming mouse assessed as protection against maximal electric shock-induced seizures at 30 mg/kg, ip measured after 4 hrs. The data set is classed as functional, organism-based. Set-up: dose 30 mg/kg. An outline of the steps: as §1
Data set [4] relates to Mus musculus. Nature of the data set: Anticonvulsant activity in Kunming mouse assessed as protection against maximal electric shock-induced seizures at 300 mg/kg, ip measured after 0.5 hrs. It is filed as functional, organism-based. Set-up: dose 300 mg/kg. An outline of the steps: as §1
In data set [5] the test system is Mus musculus. Nature of the data set: Anticonvulsant activity in Kunming mouse assessed as protection against maximal electric shock-induced seizures at 100 mg/kg, ip measured after 0.5 hrs. The arrangement: dose 100 mg/kg. The data set is classed as functional, organism-based. The method, boiled down: as §1
The test system of data set [6] is Mus musculus. Nature of the data set: Anticonvulsant activity in Kunming mouse assessed as protection against maximal electric shock-induced seizures at 30 mg/kg, ip measured after 0.5 hrs. The data set is classed as functional, organism-based. Set-up: dose 30 mg/kg. An outline of the steps: as §1
The species named for data set [7] is Mus musculus. In words: Protective index, ratio of TD50 for neurotoxicity in Kunming mouse to ED50 for inhibition of MES-induced seizures in Kunming mouse. The data set is classed as functional.
The nature of data set [8]: Neurotoxicity in ip dosed Kunming mouse by rotarod test. The settings on record: in vivo. The data set is classed as toxicity, organism-based. An outline of the steps:
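Phase-II rotarod test in KunMing mice trained on a 3.2 cm rod at 10 rpm, DMSO vehicle. Groups of 10 mice got graded i.p. doses until at least three points fell within 10–90% minimal neurotoxicity, giving the median toxic dose.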
For orientation: The rotarod test checks motor coordination on a turning rod.

The test system of data set [9] is Mus musculus. In words: Anticonvulsant activity against maximal electric shock-induced seizures in ip dosed Kunming mouse assessed as median effective dose. The data set is classed as functional. The method, boiled down:
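Phase-II MES test in KunMing mice (18–22 g), DMSO vehicle, corneal electrode stimulus 0.2 s. Groups of 10 mice got a range of i.p. doses until at least three points fell within 10–90% seizure protection, giving the median effective dose. Endpoint is abolition of tonic hind-leg extension.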

In data set [10] the test system is Mus musculus. In words: Neurotoxicity in Kunming mouse at 300 mg/kg, ip after 4 hrs. Set-up: dose 300 mg/kg, route intraperitoneal. It is filed as toxicity, organism-based. The settings on record: in vivo. An outline of the steps:
(§2)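 Rotarod neurotoxicity in KunMing mice (18–22 g) trained on a 3.2 cm diameter rod at 10 rpm. Compounds in DMSO were given i.p. at 30, 100 and 300 mg/kg, three mice per dose, and tested at 0.5 h and 4 h after dosing.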

Data set [11] relates to Mus musculus. In words: Neurotoxicity in Kunming mouse at 100 mg/kg, ip after 4 hrs. It is filed as toxicity, organism-based. The arrangement: dose 100 mg/kg, route intraperitoneal. The settings on record: in vivo. The method, boiled down:
as §2

The subject of data set [12] is Mus musculus. Nature of the data set: Neurotoxicity in Kunming mouse at 100 mg/kg, ip after 0.5 hrs. The arrangement: dose 100 mg/kg, route intraperitoneal. The data set is classed as toxicity, organism-based. The settings on record: in vivo. The method, boiled down:
as §2

Data set [13] relates to Mus musculus. In words: Neurotoxicity in Kunming mouse at 300 mg/kg, ip after 0.5 hrs. The data set is classed as toxicity, organism-based. The arrangement: dose 300 mg/kg, route intraperitoneal. The settings on record: in vivo. An outline of the steps:
as §2

For the compound `O=C1CC(c2ccc(Cl)cc2Cl)n2ncnc2N1` (centres undefined), the result in data set [1], in [2], in data set [3], in data set [4], in data set [5] and in data set [6] was inactive.
Turning to `O=C1CC(c2ccccc2F)n2ccnc2N1` (centres undefined), in [7], the “Ratio TD50/ED50” value turned out to be 4.4. The TD50 (usually the 50% point of the dose-response relation for the toxic effect studied) in data set [8] worked out at 387 mg/kg. Besides, the ED50 (usually the dose at which the effect has come halfway, by size or by number of responders) in [9] amounted to 88 mg/kg. Moreover, the Activity entry in data set [10], in [11] and in data set [12] was “Non-toxic” each time. Further, the result in data set [1], in [2], in data set [3] and in data set [6] was inactive. The outcome in data set [4] and in [5] was Active.
For the compound `COc1ccc(C2CC(=O)Nc3ncnn32)cc1` (centres undefined), the result in data set [1], in data set [2], in data set [3], in data set [5] and in data set [6] was inactive.
As for `O=C1CC(c2ccccc2)n2ncnc2N1Cc1ccccc1` (centres undefined), the result in data set [1], in data set [2], in data set [3] and in data set [6] was inactive.
For `O=C1CC(c2cccc(Cl)c2)n2ncnc2N1` (centres undefined), the “Ratio TD50/ED50” value in data set [7] is 11.2. Also, the TD50 in data set [8] was 528 mg/kg. Moreover, in data set [9], the ED50 was found to be 47.3 mg/kg. In addition, the Activity result in data set [10], in [11] and in data set [12] was “Non-toxic” each time. In addition, the outcome in data set [1], in data set [2], in data set [3] and in data set [6] was inactive. For the same compound, the outcome in [4] and in data set [5] was Active.
Regarding `CCC1(c2ccccc2)C(=O)NC(=O)NC1=O` [PHENOBARBITAL], in [9], the ED50 is 21.8 mg/kg.
With `O=C1CC(c2ccccc2Cl)n2ncnc2N1` (centres undefined), in data set [7], the “Ratio TD50/ED50” value is recorded as 18.2. The compound further returned a TD50 in [8] of 465 mg/kg. For the same compound, in data set [9], the 50% effective dose (ED50) amounted to 25.5 mg/kg. The Activity result in data set [10], in data set [11] and in data set [12] was “Non-toxic” in each case. For the same compound, the result in data set [1], in data set [2] and in [3] was inactive. Further, the outcome in data set [4], in data set [5] and in [6] was Active.
Take `CCCCCCN1C(=O)CC(c2ccccc2)n2ncnc21` (centres undefined): the outcome in [1], in data set [2], in [3] and in [6] was inactive.
Take `O=C1CC(c2ccccc2)n2ncnc2N1` (centres undefined): the “Ratio TD50/ED50” value in data set [7] was found to be 10.5. Also, the TD50 in data set [8] turned out to be 548 mg/kg. Moreover, in [9], the ED50 worked out at 51.9 mg/kg. The Activity result in [10], in data set [11] and in [12] was “Non-toxic” in each case. Moreover, the result in data set [1], in data set [2], in [3] and in data set [6] was inactive. Further, the result in data set [4] and in data set [5] was Active.
Regarding `O=C1CC(c2ccccc2Br)n2c(nc3ccccc32)N1` (centres undefined), the result in [1], in [2], in data set [3], in data set [4], in data set [5] and in data set [6] was inactive.
In the case of `O=C1CC(c2cccc(F)c2)n2ncnc2N1` (centres undefined), the result in data set [1], in data set [2], in data set [3], in data set [5] and in data set [6] was inactive.
Regarding `O=C1CC(c2ccccc2F)n2ncnc2N1` (centres undefined), the “Ratio TD50/ED50” value in [7] was 14.4. Besides, the TD50 in data set [8] amounted to 456 mg/kg. For the same compound, the median effective dose (ED50) in data set [9] amounted to 31.7 mg/kg. The Activity entry in [10], in data set [11] and in data set [12] was “Non-toxic” in each case. For the same compound, the result in data set [1], in data set [2] and in data set [3] was inactive. Also, the result in [4] and in [5] was Active.
For `CN1C(=O)CC(c2ccccc2)n2ncnc21` (centres undefined), the outcome in [1], in data set [2], in data set [3] and in data set [6] was inactive. In data set [4], the outcome was Active.
Turning to `Cc1ccc(C2CC(=O)Nc3ncnn32)cc1` (centres undefined), the result in data set [1], in data set [2], in data set [3] and in data set [6] was inactive. Also, the result in data set [4] was Active.
Turning to `O=C1CC(c2ccccc2)n2c(nc3ccccc32)N1` (centres undefined), the outcome in [1], in data set [2], in data set [3], in data set [4], in [5] and in [6] was inactive.
Consider `COc1ccccc1C1CC(=O)Nc2ncnn21` (centres undefined), for which the result in [1], in data set [2], in [3], in data set [5] and in data set [6] was inactive.
With `O=C1CC(c2ccccc2Br)n2ccnc2N1` (centres undefined), the result in data set [1], in data set [2], in [3] and in data set [6] was inactive. In [4], the outcome was Active.
Regarding `O=C1CC(c2ccccc2Cl)n2c(nc3ccccc32)N1` (centres undefined), the result in data set [1], in [2], in data set [3], in data set [4], in data set [5] and in data set [6] was inactive.
`O=C1CC(c2ccccc2)n2nccc2N1` (centres undefined): the “Ratio TD50/ED50” value in data set [7] is 2.5. The compound also yielded a TD50 in [8] of 118 mg/kg. The ED50 in [9] was found to be 47.3 mg/kg. The Activity result in data set [10] is listed as “Non-toxic”; in data set [11], “Non-toxic”; in data set [13] it was “Toxic”. Also, the result in [1], in data set [2] and in data set [3] was inactive. For the same compound, the outcome in [4] and in data set [5] was Active.
Take `O=C1CC(c2ccccc2Cl)n2ccnc2N1` (centres undefined): the result in data set [1], in data set [2], in data set [3] and in data set [6] was inactive. In addition, in data set [4], the result was Active.
Turning to `O=C1CC(c2ccccc2F)n2c(nc3ccccc32)N1` (centres undefined), the outcome in data set [1], in [2], in [3], in data set [4], in data set [5] and in [6] was inactive.
Turning to `O=C1CC(c2ccc(F)cc2)n2ncnc2N1` (centres undefined), the result in data set [1], in data set [2], in data set [3], in data set [5] and in [6] was inactive.
Take `O=C1CC(c2ccc(Cl)cc2)n2ncnc2N1` (centres undefined): the result in data set [1], in [2], in [3] and in [6] was inactive. The result in [4] was Active.
In the case of `O=C1CC(c2ccc(Br)cc2)n2ncnc2N1` (centres undefined), the result in [1], in data set [2], in data set [3], in data set [5] and in [6] was inactive.
